Calls of active or inactive are those of the source. The rule behind the calls is not given here.
Experiments:
[1] = biological target: T1, ATP-dependent 6-phosphofructokinase (Trypanosoma cruzi) (UniProt Q4E657); test: Inhibition of Trypanosoma cruzi PFK at 57 uM
T1 sequence (whole entry): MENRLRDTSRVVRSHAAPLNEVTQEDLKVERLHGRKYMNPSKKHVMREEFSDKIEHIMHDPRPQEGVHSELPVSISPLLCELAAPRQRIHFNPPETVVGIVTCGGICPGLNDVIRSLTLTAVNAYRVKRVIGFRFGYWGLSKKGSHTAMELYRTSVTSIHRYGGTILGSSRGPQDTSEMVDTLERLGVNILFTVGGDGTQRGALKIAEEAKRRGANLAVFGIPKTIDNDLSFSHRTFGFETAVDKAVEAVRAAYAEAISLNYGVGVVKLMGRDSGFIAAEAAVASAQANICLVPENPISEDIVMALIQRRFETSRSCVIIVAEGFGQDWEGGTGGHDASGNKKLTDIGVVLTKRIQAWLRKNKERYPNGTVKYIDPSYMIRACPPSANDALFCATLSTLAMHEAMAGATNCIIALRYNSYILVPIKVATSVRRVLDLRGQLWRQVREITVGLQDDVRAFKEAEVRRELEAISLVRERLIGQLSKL
How it was run: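 PFK activity is measured by coupling ADP production to ADP-Glo luciferase luminescence at end point. Percent inhibition is recorded at 57 μM, the highest concentration of the dose series, with at least 3 separate experiments averaged.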

[2] = biological target: T2, ATP-dependent 6-phosphofructokinase (Trypanosoma cruzi, UniProt Q4E657); test: Inhibition of Trypanosoma cruzi PFK
T2 sequence (Q4E657 whole entry): T1 sequence (whole entry)

[3] = biological target: T3, ATP-dependent 6-phosphofructokinase (Trypanosoma brucei) (UniProt O15648); test: Inhibition of Trypanosoma brucei PFK-mediated ADP production using ATP/fructose-6-phosphate as substrate at 57 uM by luciferase based luminescence assay
T3 sequence (whole entry): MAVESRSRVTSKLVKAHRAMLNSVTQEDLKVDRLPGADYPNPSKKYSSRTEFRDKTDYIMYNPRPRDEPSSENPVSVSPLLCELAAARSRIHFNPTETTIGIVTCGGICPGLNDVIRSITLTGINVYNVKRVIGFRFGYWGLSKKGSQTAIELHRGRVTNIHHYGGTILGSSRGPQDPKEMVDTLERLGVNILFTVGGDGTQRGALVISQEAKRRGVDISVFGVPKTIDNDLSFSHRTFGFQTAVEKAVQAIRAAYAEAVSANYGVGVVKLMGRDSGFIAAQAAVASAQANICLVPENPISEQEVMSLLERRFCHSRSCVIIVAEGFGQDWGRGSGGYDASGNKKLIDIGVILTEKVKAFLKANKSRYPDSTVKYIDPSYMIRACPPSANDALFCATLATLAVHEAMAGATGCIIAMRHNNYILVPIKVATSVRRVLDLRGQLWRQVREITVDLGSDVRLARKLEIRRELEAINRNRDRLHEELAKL
How it was run: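 Recombinant T. brucei PFK; ADP formed by the enzyme is converted to a luminescent signal by a modified luciferase ADP-Glo detection, read at end point.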

[4] = Aqueous kinetic solubility of the compound; assay type: physicochemical; conditions: buffer; read-out: Kinetic_solubility
[5] = Metabolic stability in human plasma assessed as compound remaining after 2 hrs; assay type: ADME, cell-free; conditions: read-out: Stability
[6] = Cytotoxicity against human MRC5 cells assessed as intracellular ATP content after 72 hrs by Cell titer-Glo luminiscent assay; assay type: cell-based
[7] = Metabolic stability in mouse plasma assessed as compound remaining after 2 hrs; assay type: ADME, cell-free; conditions: read-out: Stability
[8] = biological target: T4, ATP-dependent 6-phosphofructokinase (Trypanosoma brucei, UniProt O15648); test: Inhibition of Trypanosoma brucei PFK-mediated ADP production using ATP/fructose-6-phosphate as substrate by luciferase based luminescence assay
T4 sequence (O15648 whole entry): T3 sequence (whole entry)
How it was run: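 Recombinant enzyme; ADP formed by PFK detected with modified luciferase (ADP-Glo) luminescent end-point in 1536-well format.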

[9] = Half life in human liver microsomes; assay type: ADME
[10] = Half life in mouse liver microsomes; assay type: ADME, Microsome
[11] = Half life in rat liver microsomes; assay type: ADME
[12] = test system: Trypanosoma brucei brucei; test: Antitrypanosomal activity against Trypanosoma brucei brucei Lister 427 assessed as cell viability after 72 hrs by alamar blue assay; assay type: functional
[13] = biological target: T4, ATP-dependent 6-phosphofructokinase; test: Competitive inhibition Trypanosoma brucei PFK using fructose-6-phosphate as substrate by Line-weaver Burk plot analysis
How it was run: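 Coupled biochemical PFK assay titrating F6P at several inhibitor levels (0, 1.5, 12.5, 50, 100 nM), ATP held saturating at 0.5 mM; initial velocities analysed by Lineweaver–Burk transformation, Ki from secondary plots.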

[14] = biological target: T4, ATP-dependent 6-phosphofructokinase; test: Mixed type inhibition Trypanosoma brucei PFK using ATP as substrate by Line-weaver Burk plot analysis
How it was run: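 Coupled biochemical PFK assay titrating ATP at several inhibitor levels (0, 1.5, 12.5, 50, 100 nM), F6P held saturating at 2 mM; initial velocities analysed by Lineweaver–Burk transformation, Ki from secondary plots.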

[15] = test system: Trypanosoma brucei brucei; test: Antitrypanosomal activity against Trypanosoma brucei brucei Lister 427 assessed as cell viability at 1.3 to 33.3 ug/ml after 72 hrs by alamar blue assay; assay type: functional, organism-based
[16] = biological target: T5, ATP-dependent 6-phosphofructokinase, muscle type (Oryctolagus cuniculus) (UniProt P00511); test: Inhibition of recombinant rabbit muscle PFK expressed in PFK-deficient Escherichia coli DF1020DE3 using ATP/fructose 6 phosphate as substrate at 1 uM; assay type: tissue-based; conditions: Muscle tissue
T5 sequence (whole entry): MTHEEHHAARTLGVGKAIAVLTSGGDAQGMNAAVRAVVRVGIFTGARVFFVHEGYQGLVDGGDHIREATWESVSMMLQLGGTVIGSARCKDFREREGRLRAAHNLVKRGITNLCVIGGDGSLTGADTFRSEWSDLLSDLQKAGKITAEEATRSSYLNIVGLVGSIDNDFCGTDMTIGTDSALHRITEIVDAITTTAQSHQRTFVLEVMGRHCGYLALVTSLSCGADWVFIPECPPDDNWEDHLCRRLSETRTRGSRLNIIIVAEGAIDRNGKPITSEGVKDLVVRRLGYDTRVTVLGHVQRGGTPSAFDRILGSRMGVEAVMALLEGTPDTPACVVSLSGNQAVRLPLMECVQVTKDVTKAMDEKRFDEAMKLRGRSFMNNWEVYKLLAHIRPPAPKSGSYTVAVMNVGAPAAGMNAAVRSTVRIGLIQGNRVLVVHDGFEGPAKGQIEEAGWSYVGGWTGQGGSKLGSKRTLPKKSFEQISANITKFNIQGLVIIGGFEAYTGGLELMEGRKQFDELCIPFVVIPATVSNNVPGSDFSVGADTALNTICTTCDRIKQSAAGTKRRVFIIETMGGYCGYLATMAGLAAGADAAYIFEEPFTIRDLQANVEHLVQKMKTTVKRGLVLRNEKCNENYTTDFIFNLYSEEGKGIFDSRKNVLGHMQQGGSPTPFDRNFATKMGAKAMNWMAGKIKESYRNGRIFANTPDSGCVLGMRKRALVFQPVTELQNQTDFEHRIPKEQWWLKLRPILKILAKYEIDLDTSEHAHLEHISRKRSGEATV

| SMILES | inhibition [1] [%] | IC50 [2] [nM] | inhibition [3] [%] | solubility kinetic [4] [µg/mL] | remaining at 2 h [5] [%] | CC50 at 72 h [6] [µM] | remaining at 2 h [7] [%] | IC50 [8] [nM] | half-life [9] [min] | half-life [10] [min] | half-life [11] [min] | Activity [12] | EC50 ([12]; Lister 427, 72 h, read-out: ED50 (the source's name)) [µM] | Ki [13] [nM] | Ki [14] [nM] | Activity [15] | inhibition [16] |
| --- | --- | --- | --- | --- | --- | --- | --- | --- | --- | --- | --- | --- | --- | --- | --- | --- | --- |
| O=C(Cc1ccc(Cl)c(Cl)c1)Nc1ccc(S(=O)(=O)Nc2ccon2)cc1 | > 80 | 130 | > 80 | > 81 | > 95 | > 46 | > 95 | 370 | 330 | 231 | > 30 | Dose-dependent effect | 16.3 | – | – | – | – |
| O=C(Cc1ccc(F)c(Cl)c1)Nc1ccc(S(=O)(=O)Nc2nncs2)cc1 | > 80 | 172 | > 80 | > 81 | > 95 | > 46 | > 95 | 15 | – | – | > 30 | – | – | 52 | 240 | inactive | inactive |
